Results reported in ChEMBL document CHEMBL1770142, “Improvement of the synthesis and pharmacokinetic properties of chromenotriazolopyrimidine MDM2-p53 protein-protein inhibitors” (Bioorg Med Chem Lett, 2011).
Converted amounts (≈) assume the structure as drawn.

Tests used:
[1] = Volume of distribution at steady state in rat at 0.5 mg/kg, iv; format: ADME, organism-based; design: dose 0.5 mg/kg, route intravenous; details: in vivo, read-out: Vdss
How it was run: (§1)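 Rat PK: intravenous 0.5 mg/kg in 100% DMSO; oral 2.0 mg/kg in 0.5% methylcellulose/1% Tween 80/98.5% water. Plasma profiles give MRT, Vdss and CL from the iv arm and F from the oral arm.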

[2] = Oral bioavailability in rat at 2 mg/kg; format: ADME, organism-based; details: in vivo; how it was run: as §1
[3] = Mean residence time in rat at 0.5 mg/kg, iv; format: ADME, organism-based; design: dose 0.5 mg/kg, route intravenous; details: in vivo; how it was run: as §1
[4] = Solubility of the compound in phosphate buffer saline; format: physicochemical
[5] = Mean residence time in rat at 2 mg/kg, iv; format: ADME, organism-based; design: dose 2 mg/kg, route intravenous; details: in vivo
How it was run: (§2)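 Rats dosed intravenously at 2.0 mg/kg in DMSO, or orally at 5.0 mg/kg in 2% HPMC, 1% Tween 80, pH 2.2 with HCl. Plasma levels of parent and of the 4/5 conversion products were followed over time. iv parameters and oral bioavailability were taken from these profiles.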

[6] = Volume of distribution at steady state in rat at 2 mg/kg, iv; format: ADME, organism-based; design: dose 2 mg/kg, route intravenous; details: in vivo, read-out: Vdss; how it was run: as §2
[7] = Oral bioavailability in rat at 5 mg/kg, po; format: ADME, organism-based; details: in vivo; how it was run: as §2

| Vd [1] | bioavailability [2] | MRT [3] | solubility [4] | MRT [5] | Vd [6] | bioavailability [7] | Compound |
| --- | --- | --- | --- | --- | --- | --- | --- |
| 2.6 L/kg | 14% | 0.46 h | 132 µg/mL (≈ 222 µM) |  |  |  | O=C(O)CN1C2=C([C@H](c3ccc(Br)cc3)n3ncnc31)[C@@H](c1ccc(Br)cc1)Oc1ccccc12 |
|  |  |  | < 1 µg/mL | 2.4 h | 9.9 L/kg | 23% | CN1C2=C([C@H](c3ccc(Br)cc3)n3ncnc31)[C@@H](c1ccc(Br)cc1)Oc1ccccc12 |
| 1.7 L/kg | 54% | 4.1 h | 6.1 µg/mL (≈ 9.59 µM) |  |  |  | O=C(O)CCCCN1C2=C([C@H](c3ccc(Br)cc3)n3ncnc31)[C@@H](c1ccc(Br)cc1)Oc1ccccc12 |
